From ChEMBL document CHEMBL1134785, “Synthesis and biological evaluation of prostaglandin-F alkylphosphinic acid derivatives as bone anabolic agents for the treatment of osteoporosis” (J Med Chem, 2001) come the findings set out here.

Data set [1] can be described thus: Dissociation constant was determined. It counts as physicochemical.
Data set [2] concerns the target T1, Prostaglandin F2-alpha receptor (Homo sapiens, UniProt P43088). Nature of the data set: In vitro binding at FP human prostaglandin receptor using [3H]- PGF-2 alpha as radioligand. The method, boiled down: (§1)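 COS-7 cells transiently transfected with hFP plasmid and harvested 48 h later. Membranes from nitrogen cavitation and 100000g spin, taken up at 1 mg protein/mL in TME buffer pH 6.0. Each well held 100 μg membrane, 5 nM [3H]PGF2α and competitor, n=3, 1 h at 23 °C. Bound label collected by GF/B filtration, washed in TME, scintillation counted.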

Data set [3] deals with Prostaglandin E2 receptor EP2 subtype (Homo sapiens, UniProt P43116). Nature of the data set: In vitro binding at EP2 human prostaglandin receptor using [3H]PGE-2 as radioligand. Summed up: (§2)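 Receptors stably expressed in CHO cells, collected 4-5 days after seeding. Membranes made by lysis (Tris, EDTA, protease inhibitors) and 100000g pellet, then resuspended at 1 mg protein/mL in TME. Radioligands at 5 nM: [3H]PGE2 for EP2/EP3/EP4, [3H]Iloprost for IP, [3H]SQ-29548 for TP. Competition binding with filtration and counting.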

The next data set deals with Prostacyclin receptor (Homo sapiens, UniProt P43119). Nature of the data set: In vitro binding at prostanoid IP receptor using [3H]iloprost as radioligand. The method, boiled down: as §2
Data set [4] deals with T2, Prostaglandin E2 receptor EP3 subtype (Homo sapiens, UniProt P43115).
T2 sequence (P43115 whole entry): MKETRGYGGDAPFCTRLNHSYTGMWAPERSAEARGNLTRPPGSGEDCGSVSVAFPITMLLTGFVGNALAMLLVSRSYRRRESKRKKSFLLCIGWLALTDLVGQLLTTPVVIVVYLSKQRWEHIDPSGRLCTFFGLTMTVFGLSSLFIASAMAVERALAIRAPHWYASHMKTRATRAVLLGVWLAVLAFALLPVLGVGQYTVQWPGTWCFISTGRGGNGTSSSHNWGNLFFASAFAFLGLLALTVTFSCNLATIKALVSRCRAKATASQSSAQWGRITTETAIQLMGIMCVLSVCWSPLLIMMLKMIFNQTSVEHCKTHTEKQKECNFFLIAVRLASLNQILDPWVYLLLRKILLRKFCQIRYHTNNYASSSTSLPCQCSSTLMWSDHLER
Description: In vitro binding at EP3 human prostaglandin receptor using [3H]PGE-2 as radioligand. Summed up: as §2

For data set [5], the target named is T3, Prostaglandin E2 receptor EP1 subtype (Homo sapiens, UniProt P34995).
T3 sequence (P34995 whole entry): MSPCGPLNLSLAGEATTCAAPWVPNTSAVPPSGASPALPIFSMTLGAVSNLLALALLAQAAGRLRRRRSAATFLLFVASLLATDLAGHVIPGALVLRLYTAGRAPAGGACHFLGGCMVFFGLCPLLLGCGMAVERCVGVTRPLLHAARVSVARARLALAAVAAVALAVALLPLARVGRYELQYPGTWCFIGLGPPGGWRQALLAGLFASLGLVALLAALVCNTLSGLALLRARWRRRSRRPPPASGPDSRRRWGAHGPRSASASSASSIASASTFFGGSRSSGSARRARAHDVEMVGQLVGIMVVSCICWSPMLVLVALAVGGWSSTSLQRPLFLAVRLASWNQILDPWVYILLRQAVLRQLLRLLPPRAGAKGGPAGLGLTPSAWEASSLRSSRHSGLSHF
Nature of the data set: In vitro binding at EP1 human prostaglandin receptor using [3H]PGE-2 as radioligand. Summed up: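 hEP1 transiently expressed in COS-7 cells by the hFP transfection and membrane protocol, with membranes in TME buffer pH 6.0. Competition binding used 5 nM [3H]PGE2, 1 h at 23 °C, filtration and scintillation counting.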

The target in another data set is T4, Thromboxane A2 receptor (Homo sapiens, UniProt P21731).
T4 sequence (P21731 whole entry): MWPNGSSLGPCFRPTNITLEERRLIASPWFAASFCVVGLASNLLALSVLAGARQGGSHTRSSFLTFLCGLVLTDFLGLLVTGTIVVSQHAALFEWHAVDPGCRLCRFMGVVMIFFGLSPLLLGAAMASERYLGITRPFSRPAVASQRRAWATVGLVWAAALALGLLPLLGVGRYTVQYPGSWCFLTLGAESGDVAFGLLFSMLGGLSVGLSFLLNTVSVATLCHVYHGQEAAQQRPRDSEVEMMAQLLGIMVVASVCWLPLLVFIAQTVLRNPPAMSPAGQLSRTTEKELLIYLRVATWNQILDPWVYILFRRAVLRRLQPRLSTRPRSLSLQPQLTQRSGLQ
Description: In vitro binding at TP human prostaglandin receptor using [3H]SQ-29,548 as radioligand. Summed up: as §2

For data set [6], the target named is T1, Prostaglandin F2-alpha receptor. Nature of the data set: In vitro binding at FP human prostaglandin receptor using [3H]PGF-2 alpha as radioligand. Summed up:
as §1

For a further data set, the system named is Rattus norvegicus. Description: Mineral apposition measured Histomorphometrically after a dose of 3 ug/kg in proximal tibial metaphysis.
Data set [7] deals with T5, Prostaglandin D2 receptor (Homo sapiens, UniProt Q13258).
T5 sequence (Q13258 whole entry): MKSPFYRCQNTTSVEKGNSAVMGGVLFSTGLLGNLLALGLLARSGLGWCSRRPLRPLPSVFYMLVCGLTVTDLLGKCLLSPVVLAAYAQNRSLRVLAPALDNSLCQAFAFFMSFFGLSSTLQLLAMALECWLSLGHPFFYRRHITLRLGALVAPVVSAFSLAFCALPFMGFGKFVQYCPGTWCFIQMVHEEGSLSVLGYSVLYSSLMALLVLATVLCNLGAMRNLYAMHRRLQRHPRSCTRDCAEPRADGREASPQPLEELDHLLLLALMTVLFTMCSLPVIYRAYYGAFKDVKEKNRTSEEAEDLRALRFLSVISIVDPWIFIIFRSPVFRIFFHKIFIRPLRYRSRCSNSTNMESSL
Nature of the data set: In vitro binding at DP human prostaglandin receptor using [3H]- PGD-2 as radioligand. Summed up:
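hDP stably expressed in HEK-293 cells, collected 4-5 days after seeding. Membranes made by lysis and 100000g spin, then taken up at 1 mg protein/mL in TME buffer at pH 7.4. Competition binding used 5 nM [3H]PGD2, read by filtration and scintillation counting.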

Data set [8] deals with Prostaglandin E2 receptor EP4 subtype (Homo sapiens, UniProt P35408). Description: In vitro binding at EP4 human prostaglandin receptor using [3H]PGE-2 as radioligand. Summed up:
as §2

T1 sequence (P43088 whole entry): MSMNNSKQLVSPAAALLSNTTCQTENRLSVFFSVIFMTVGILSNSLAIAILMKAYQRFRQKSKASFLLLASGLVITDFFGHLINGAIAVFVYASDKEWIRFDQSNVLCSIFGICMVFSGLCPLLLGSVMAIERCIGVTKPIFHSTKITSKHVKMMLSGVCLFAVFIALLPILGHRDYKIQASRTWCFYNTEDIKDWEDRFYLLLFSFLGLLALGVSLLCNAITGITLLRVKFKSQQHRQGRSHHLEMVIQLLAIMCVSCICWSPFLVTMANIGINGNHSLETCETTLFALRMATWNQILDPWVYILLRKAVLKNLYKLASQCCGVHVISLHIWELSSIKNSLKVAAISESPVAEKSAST
Chain of Prostaglandin E2 receptor EP2 subtype (P43116 whole entry): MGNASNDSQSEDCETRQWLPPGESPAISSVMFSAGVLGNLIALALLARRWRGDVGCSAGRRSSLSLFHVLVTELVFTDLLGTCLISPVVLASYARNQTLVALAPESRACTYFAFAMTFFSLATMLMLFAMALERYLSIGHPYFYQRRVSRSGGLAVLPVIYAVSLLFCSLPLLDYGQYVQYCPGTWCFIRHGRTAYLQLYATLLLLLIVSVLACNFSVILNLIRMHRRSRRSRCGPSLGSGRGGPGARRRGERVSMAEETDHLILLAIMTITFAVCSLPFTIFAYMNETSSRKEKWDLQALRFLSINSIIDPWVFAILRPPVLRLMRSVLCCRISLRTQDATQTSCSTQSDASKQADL
Chain of Prostacyclin receptor (P43119 whole entry): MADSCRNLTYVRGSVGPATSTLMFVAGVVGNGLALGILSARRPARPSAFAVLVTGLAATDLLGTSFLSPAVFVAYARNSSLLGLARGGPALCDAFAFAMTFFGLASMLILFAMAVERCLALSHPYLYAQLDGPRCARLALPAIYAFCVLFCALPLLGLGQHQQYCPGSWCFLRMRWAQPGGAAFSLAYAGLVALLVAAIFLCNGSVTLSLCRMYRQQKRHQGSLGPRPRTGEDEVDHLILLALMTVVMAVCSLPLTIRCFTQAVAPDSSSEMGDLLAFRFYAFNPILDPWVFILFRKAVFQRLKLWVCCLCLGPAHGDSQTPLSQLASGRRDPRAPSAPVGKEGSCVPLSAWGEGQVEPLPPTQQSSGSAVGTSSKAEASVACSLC
Chain of Prostaglandin E2 receptor EP4 subtype (P35408 whole entry): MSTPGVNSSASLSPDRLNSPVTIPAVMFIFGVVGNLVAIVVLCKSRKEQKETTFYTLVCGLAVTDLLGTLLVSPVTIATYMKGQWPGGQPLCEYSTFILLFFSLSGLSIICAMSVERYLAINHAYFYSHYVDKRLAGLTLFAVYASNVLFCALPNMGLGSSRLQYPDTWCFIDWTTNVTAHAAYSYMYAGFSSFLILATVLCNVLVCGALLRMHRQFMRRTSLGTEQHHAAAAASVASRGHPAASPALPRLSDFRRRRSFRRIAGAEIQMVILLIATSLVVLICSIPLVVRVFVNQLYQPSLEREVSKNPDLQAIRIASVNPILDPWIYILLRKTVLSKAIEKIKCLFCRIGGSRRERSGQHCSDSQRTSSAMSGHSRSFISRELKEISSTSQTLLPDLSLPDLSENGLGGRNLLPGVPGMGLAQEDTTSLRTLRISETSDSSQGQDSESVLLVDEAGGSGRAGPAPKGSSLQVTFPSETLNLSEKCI

For orientation: pKa means the negative logarithm of the acid dissociation constant. A high value points to a weaker acid or stronger base. As usually defined, the IC50 is the point on the concentration scale where inhibition reaches its midpoint. Low readings indicate inhibition by little substance, high ones a need for much substance. In turn, `CCCCC[C@H](O)/C=C/[C@@H]1[C@@H](C/C=C\CCCP(=O)(O)OCC)[C@@H](O)C[C@H]1O` showed a pKa in [1] of 2.36. The same compound gave a 50% inhibitory concentration (IC50) in data set [2] greater than 10 µM.
As to `CCCCC[C@H](O)/C=C/[C@@H]1[C@@H](C/C=C\CCCC(=O)O)[C@@H](O)C[C@H]1O` [DINOPROST], the pKa in data set [1] amounted to 4.77. Also, the IC50 in data set [3] is greater than 10 µM; at Prostacyclin receptor it was greater than 10 µM; in [4], 0.11 µM; in data set [5] it was 0.22 µM; on Thromboxane A2 receptor, greater than 10 µM.
As for `CCCCC[C@H](O)/C=C/[C@@H]1[C@@H](C/C=C\CCCP(=O)(O)CCCC)[C@@H](O)C[C@H]1O`, the pKa in data set [1] was 3.36. The same compound registered an IC50 in data set [6] of 6.7 µM.
Compound `CCCCC[C@H](O)/C=C/[C@@H]1[C@@H](C/C=C\CCCP(C)(=O)O)[C@@H](O)C[C@H]1O` yielded a pKa in data set [1] of 3.1. This compound returned a half-inhibitory concentration (IC50) in data set [6] of 0.311 µM.
In data set [1], `CCCCC[C@H](O)/C=C/[C@@H]1[C@@H](C/C=C\CCCP(=O)(O)O)[C@@H](O)C[C@H]1O` gave a pKa of 2.38. The same compound yielded an IC50 in data set [2] of 1 µM.
In the case of `NCCCC(O)(P(=O)(O)O)P(=O)(O)O` [ALENDRONIC ACID], the Mineral apposition rate in the data set on Rattus norvegicus is 0.63 µm/day.
Consider `CCCCC[C@H](O)/C=C/[C@@H]1[C@@H](C/C=C\CCC[PH](=O)O)[C@@H](O)C[C@H]1O`, for which the pKa in data set [1] came out at 3.39. Besides, the concentration for half-maximal inhibition (IC50) (in data set [3]; on Prostacyclin receptor; in data set [4]; in data set [7]; in data set [5]; in data set [8]) was greater than 10 µM in each case. The figures for the IC50 (at Thromboxane A2 receptor; in [6]) were greater than 10 µM and 0.114 µM, respectively.
As for `CCCCC[C@H](O)/C=C/[C@@H]1[C@@H](C/C=C\CCCP(=O)(O)CC)[C@@H](O)C[C@H]1O`, the pKa in [1] stood at 3.24. The IC50 in [6] turned out to be 4.1 µM.
